{"data": "Results from different studies", "SLC6A3": "Sodium-dependent dopamine transporter (SLC6A3, Homo sapiens, UniProt Q01959)", "CA12": "Carbonic anhydrase 12 (CA12, Homo sapiens, UniProt O43570)", "DRD3": "D(3) dopamine receptor (DRD3, Homo sapiens, UniProt P35462)", "note": "Protocols differ between the studies behind these lines."}
{"SMILES": "CCOC(=O)[C@@]12C[C@@H]1[C@@H](n1cnc3c(NCCCCCc4ccccc4)nc(I)nc31)[C@H](O)[C@@H]2O", "target": "SLC6A3", "observed": "ligand displacement", "technique": "radioligand", "measurement": "Ki", "value": "1.6 µM"}
{"SMILES": "Cc1ccc(-n2cc(COC(=O)c3ccc(=O)oc3)nn2)cc1", "target": "CA12", "observed": "enzyme activity", "mode": "inhibitor", "technique": "stopped-flow", "measurement": "Ki", "value": "62.6 µM"}
{"SMILES": "Cc1[nH]c(C)c(S(=O)(=O)Nc2ccc(C(F)(F)F)c(Cl)c2)c1C(=O)N1CCN(C(=O)OC(C)(C)C)CC1", "target": "DRD3", "observed": "G protein activation", "mode": "antagonist", "technique": "BRET", "measurement": "IC50", "value": "29 µM"}
{"SMILES": "O=C(OCc1cn(-c2ccccc2)nn1)c1ccc(=O)oc1", "target": "CA12", "observed": "enzyme activity", "mode": "inhibitor", "technique": "stopped-flow", "measurement": "Ki", "value": "55.8 µM"}
{"SMILES": "N#CC[C@@]12C[C@@H]1[C@@H](n1cnc3c(NCc4cccc(Cl)c4)nc(C#Cc4ccc(Cl)s4)nc31)[C@H](O)[C@@H]2O", "target": "SLC6A3", "observed": "ligand displacement", "technique": "radioligand", "measurement": "Ki", "value": "1.2 µM"}
{"SMILES": "CC(C)(Sc1ccc(CCN(CCCCC2CCCCC2)C(=O)NC2CCCCC2)cc1)C(=O)O", "target": "Triggering receptor expressed on myeloid cells 2 (Homo sapiens, UniProt Q9NZC2)", "observed": "binding", "technique": "SPR", "measurement": "Kd", "value": "86.2 µM"}
{"SMILES": "C#CCNC(=O)c1ccc(=O)oc1", "target": "CA12", "observed": "enzyme activity", "mode": "inhibitor", "technique": "stopped-flow", "measurement": "Ki", "value": "68.1 µM"}
{"SMILES": "Cc1[nH]c(C)c(S(=O)(=O)Nc2ccc(C(F)(F)F)c(Cl)c2)c1C(=O)O", "target": "DRD3", "observed": "G protein activation", "mode": "antagonist", "technique": "BRET", "measurement": "IC50", "value": "19 µM"}
{"SMILES": "OC[C@@]12C[C@@H]1[C@@H](n1cnc3c(Nc4ccccc4)nc(I)nc31)[C@H](O)[C@@H]2O", "target": "SLC6A3", "observed": "ligand displacement", "technique": "radioligand", "measurement": "EC50", "value": "3 µM"}
{"SMILES": "Cc1[nH]c(C)c(S(=O)(=O)Nc2ccc(C3CC3)c(Cl)c2)c1C(=O)N1CCC(F)(F)C1", "target": "DRD3", "observed": "β-arrestin recruitment", "mode": "antagonist", "measurement": "IC50", "value": "13 µM"}
{"SMILES": "CNC(=O)[C@@]12C[C@@H]1[C@@H](n1cnc3c(NCc4cccc(Cl)c4)nc(C#Cc4ccc(Cl)s4)nc31)[C@H](O)[C@@H]2O", "target": "SLC6A3", "observed": "ligand displacement", "technique": "radioligand", "measurement": "Ki", "value": "1.6 µM"}
{"SMILES": "O=C(Oc1ccccc1)c1ccc(=O)oc1", "target": "CA12", "observed": "enzyme activity", "mode": "inhibitor", "technique": "stopped-flow", "measurement": "Ki", "value": "65.7 µM"}
{"SMILES": "CCOC(=O)[C@@]12C[C@@H]1[C@@H](n1ccc3c(NCCCCCc4ccccc4)nc(C#Cc4ccccc4)nc31)[C@H](O)[C@@H]2O", "target": "SLC6A3", "observed": "ligand displacement", "technique": "radioligand", "measurement": "Ki", "value": "1.9 µM"}
{"SMILES": "O=C(NCc1cn(-c2ccc(Cl)cc2)nn1)c1ccc(=O)oc1", "target": "CA12", "observed": "enzyme activity", "mode": "inhibitor", "technique": "stopped-flow", "measurement": "Ki", "value": "61.2 µM"}
{"SMILES": "Cc1[nH]c(C)c(S(=O)(=O)Nc2ccc(S(C)(=O)=O)c(Cl)c2)c1C(=O)N1CCC(F)(F)C1", "target": "DRD3", "observed": "G protein activation", "mode": "antagonist", "technique": "BRET", "measurement": "IC50", "value": "23 µM"}
{"SMILES": "CCOC(=O)[C@@]12C[C@@H]1[C@@H](n1cnc3c(NCc4cccc(Cl)c4)nc(C#Cc4ccc(Cl)s4)nc31)[C@H](O)[C@@H]2O", "target": "SLC6A3", "observed": "ligand displacement", "technique": "radioligand", "measurement": "Ki", "value": "0.94 µM"}
{"SMILES": "Cc1[nH]c(C)c(S(=O)(=O)Nc2ccc(C(F)(F)F)c(Cl)c2)c1C(=O)N1CC[C@@H](F)C1", "target": "DRD3", "observed": "G protein activation", "mode": "antagonist", "technique": "BRET", "measurement": "IC50", "value": "1 µM"}
{"SMILES": "Cc1ccc(-n2cc(CNC(=O)c3ccc(=O)oc3)nn2)cc1", "target": "CA12", "observed": "enzyme activity", "mode": "inhibitor", "technique": "stopped-flow", "measurement": "Ki", "value": "57.8 µM"}
